Sampled rows, rich in hits. Any-hit rate of the full collection: about 3.5%.
MrgX1 PAM: allosterically activates human MrgX1 receptor signaling | AID 588675 | 0.63% of 310,000 active | MrgX1-HEK293, Fluo-4 calcium flux, FDSS; hits give high values | B-score at 10 µM;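 active means plate-corrected calcium response at least 3 library SD above typical, normal starting fluorescence, not activating the receptor alone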;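 further: compound read alongside a low EC10 to EC30 dose of BAM8-22 agonist; peak minus trough fluorescence over baseline measured at the second addition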
RGS4 block: human RGS4 inhibition; HEK293 M3R/RGS4 inducible, Fluo-4 calcium flux; hits give high values; triggered by carbachol at its EC20; P49798; 0.45% of 310,000 active; B-score at 10 µM;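 active means B-score, a plate-corrected calcium signal, over three deviations above library mean, with baseline fluorescence within five deviations of library mean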;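 further: RGS4 expression induced by doxycycline in cells with stable M3 receptor; B-score is computed from the integrated fluorescence ratio over baseline after carbachol; higher B-score means a larger calcium signal and so more RGS4 inhibition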
Target sequence (P49798 whole entry, looked up): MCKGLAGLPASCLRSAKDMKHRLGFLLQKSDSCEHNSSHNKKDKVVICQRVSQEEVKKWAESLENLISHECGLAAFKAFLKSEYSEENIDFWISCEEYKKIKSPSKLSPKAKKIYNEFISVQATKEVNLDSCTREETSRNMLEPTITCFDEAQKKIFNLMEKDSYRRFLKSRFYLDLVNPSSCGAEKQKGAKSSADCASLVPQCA
MrgX1 antag: antagonists of human MrgX1 receptor; B-score at 10 µM; Q96LB2; MRGX1-HEK293 calcium flux, Fluo-4, BAM8-22 antagonism; hits give low values; 1.3% of 310,000 active;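 active means calcium-response B-score plate-corrected more than 3 library SD below zero, starting fluorescence within 5 deviations, no agonist response on first addition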;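 further: peak minus trough fluorescence over baseline after final BAM8-22 challenge near maximal dose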
MrgX1 agonist: human MrgX1 receptor agonism, primary screen | Q96LB2 | 0.44% of 310,000 active | B-score at 10 µM | MrgX1-HEK293 cells, Fluo-4 calcium fluorescence, agonist mode; hits give high values;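 active means calcium response B-score plate-corrected fluorescence ratio at least 3 library SD, with starting fluorescence B-score inside 5 SD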
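Material – MrgX1-expressing HEK293 cells · Input – 15,000 cells seeded per well · Dosing – compound as first of three additions · Times – overnight seeding, then 1 h dark dye loading · Measured by – kinetic Fluo-4 NW fluorescence of intracellular calcium · Read-out – B-scored fluorescence response ratio · Benchmarks – positive and negative control wells on each plate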
RGS4 act: potentiators or activators of RGS4; HEK293 M3R/inducible RGS4, carbachol calcium flux Fluo4; hits give low values; 0.92% of 310,000 active; B-score at 10 µM; AID 463111;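 active means B-score of the integrated calcium signal more than 4 SD below the library mean, with starting fluorescence not abnormally high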;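 further: negative B-score means reduced calcium response which marks RGS4 activation or potentiation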
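test system = M3R-expressing HEK293 line, RGS4 induced by doxycycline | probe or stimulus = carbachol at ECmax as muscarinic agonist stimulus | timing = dye loading 30 min 37 °C, buffer rest 30 min RT | signal = calcium dye Fluo4 fluorescence | evaluation = B score from integrated fluorescence ratio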
* hit, by the source's call; i = inactive; . = not tested or not shown; ! = repeats disagree.

SMILES | MrgX1 PAM | RGS4 block | MrgX1 antag | MrgX1 agonist | RGS4 act
COc1cc(/C=C2\SC(=S)N(Nc3ncc(C(F)(F)F)cc3Cl)C2=O)ccc1O | 17* | i | i | i | i
COc1ccccc1C(=O)Nc1c(C(=O)N(CCN(C)C)Cc2ccco2)oc2ccccc12 | i | i | i | i | i
O=[N+]([O-])c1ccc(Nc2nc(N/N=C/c3cccc(F)c3)nc(N3CCCC3)n2)cc1 | i | i | i | i | i
COc1c(CC=C(C)C)c(O)cc2oc(=O)c3c4ccc(O)cc4oc3c12 | i | i | -11* | i | i
C=CCc1ccc(OCCCCCN2CCOCC2)c(OC)c1 | i | i | i | i | -7.5*
O=C1C(SCCO)=C(SCCO)C(=O)c2ccccc21 | i | . | -13* | i | .
COc1ccc2[nH]c3c(c2c1)CCNC3c1ccc([N+](=O)[O-])o1 (stereo unspecified) | i | i | -5.6* | i | i
O=C(N/N=C/c1ccoc1)c1ccccc1F | i | i | i | i | i
O=C(COc1ccc(-c2ccccc2)cc1)NNC(=O)NC1CCCCC1 | i | i | i | i | i
CCOC(=O)CC(=O)CSc1nc(-c2cccnc2)cc(C)c1C#N | i | i | -4.9* | i | i
COc1cccc(/C=N/Nc2nc(Nc3ccc([N+](=O)[O-])cc3)nc(N3CCCC3)n2)c1O | i | i | i | i | -9.2*
Nc1nc2c(s1)COc1ccccc1-2 | i | i | i | i | i
CCCc1cc(=O)oc2cc(C)cc(OCC(=O)NC(Cc3ccc(Cl)cc3)C(=O)O)c12 (stereo unspecified) | i | i | i | i | i
O=S(=O)(Nc1ccc(C(F)(F)F)cn1)c1ccccc1 | i | i | i | i | i
Cc1ccc(S(=O)(=O)c2c(N)n(Cc3ccco3)c3nc4ccccc4nc23)cc1C | i | i | -4.8* | i | i
O=C(NC1CCCC1)c1sc(=S)n2c1[nH]c(=O)c1ccccc12 | i | i | i | 60* | i
Cc1ccc(NC(=O)Cc2nnc(SCC(=O)NC3CCCC3)n2C)c(C)c1 | i | i | i | i | i
COc1ccc(Cc2nnc(SCC(=O)Nc3cc(Cl)ccc3C)[nH]c2=O)cc1 | i | i | i | i | i
CCCCNC(=S)Nc1ccc([N+](=O)[O-])cc1 | i | i | -5.6* | i | i
COc1cccc(C2=NOC(C(=O)NCCCn3ccnc3)C2)c1 (stereo unspecified) | i | i | -6.5* | i | i
O=C(c1nc2nc(-c3ccc(Cl)cc3)cc(C(F)(F)F)n2n1)N1CCOCC1 | i | i | i | i | i
COc1ccc(N(CC(=O)NCC(C)C)S(=O)(=O)c2ccccc2)cc1 | i | i | i | i | i
COc1cc(/C=C(\C#N)c2ccccn2)ccc1OCc1ccccc1Cl | i | . | i | i | .
COC(=O)/C=C1\OC(c2ccccc2)=CC1=O | i | 26* | i | i | i
CCc1cccc(NC(=O)Cc2ccc(OC)c(OC)c2)c1 | i | i | i | i | i
CC1=NN2C(=N)/C(=C\c3ccc(SCc4ccccc4)o3)C(=O)N=C2S1 | i | i | i | i | i
Cc1ccc(Nc2ccc(S(=O)(=O)N3CCOCC3)cc2[N+](=O)[O-])cc1C | i | i | -9.2* | i | i
CCCC(=O)C1=C(O)C(C(=O)OC)C(C)(C)CC1=Nc1cccc2ccccc12 (stereo unspecified) | 8.1* | i | i | i | i
